Reference: ChEMBL document CHEMBL4513216, “Probing the Open Global Health Chemical Diversity Library for Multistage-Active Starting Points for Next-Generation Antimalarials” (ACS Infect Dis, 2020)

Assay: Toxicity liver stage against HepG2, at 10uM
Assay type: cell-based
Design: test concentration 10 uM, cell line HepG2-A16-CD81EGFP
Conditions: human, HepG2-A16-CD81EGFP cells; read-out: INHIBITION
Outline: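 Uninfected HepG2-A16-CD81EGFP cells, 3 × 10^3 per well, 1536-well, plated on prespotted compound at 10 μM final, parasite-free screening media added to match infected plates; puromycin 10 μM positive, DMSO 0.5% negative; run in parallel with 48 h PbLuc assay at 37 °C, 5% CO2; viability by CellTiter-Glo luminescence, normalized to controls.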

Row | SMILES | cytotoxicity at 10 µM [%]
1 | O=C(NC[C@@H]1CCCO1)c1cc(Br)cnc1N1CCCCC1 | -1.69
2 | CN1C(=O)[C@H](OC(N)=O)[C@@H](C(=O)Nc2ccccc2)C12CCNCC2 | 2.73
3 | Cc1c(CC(C#N)C(=O)Nc2cccc(O)c2)cnn1C (stereo unspecified) | 0.781
4 | COc1coc(C(=O)Nc2nc(-c3cccnc3)cs2)cc1=O | 2.66
5 | COC(=O)C1CCCN1Cc1ccco1 (stereo unspecified) | 9.21
6 | CN1CC2(CCN(C(=O)C3CCC3)CC2)COc2ccccc2S1(=O)=O | 10.2
7 | COC(=O)C(NC(=O)Nc1ccc(C(C)=O)cc1)C(C)C (stereo unspecified) | 4.31
8 | CC(C)CCN1CN=C(NS(=O)(=O)c2ccc(F)cc2)NC1 | -3.03
9 | O=C1CSC(c2ccsc2)c2sccc2N1 (stereo unspecified) | 2.19
10 | COCCN1C(=O)[C@]2(CC[C@@H]3CN(C(=O)NC4CCCC4)C[C@@H]32)N=C1C | -8.85
11 | CC(C)NC(=O)N1CCN(S(=O)(=O)C2CC2)CC2(CNC(=O)C2)C1 (stereo unspecified) | 1
12 | O=C1CCOC[C@]2(CN(Cc3ccccc3)C[C@H]2c2cccnc2)N1 | 4.73
13 | CC(=O)N1CCOC(c2ccnc(N(C)C)n2)C1 (stereo unspecified) | 1.62
14 | CC(C)N1CCC(c2cnc(-c3cn[nH]c3)cn2)CC1 | 5.36
15 | O=C(O)c1ccccc1-n1cc(CN2CCOC(c3cc[nH]n3)C2)cn1 (stereo unspecified) | 3.33
16 | CC(=O)NC1CCc2ccc(S(=O)(=O)NCc3ncccc3C)cc21 (stereo unspecified) | 10.4
17 | CNc1ncc(CN2CCCC2c2[nH]ncc2C(=O)N(C)C)cn1 (stereo unspecified) | 2.91
18 | Cc1cc(-c2cccnc2)nc(C2CCCN2S(C)(=O)=O)n1 (stereo unspecified) | 4.36
19 | Cc1cc(C)nc(N2CCC(C(=O)Nc3ccc(C(C)C)cc3)CC2)n1 | -3.02
20 | CC(=O)N1CCCC(c2nccnc2-c2ccc(CO)cc2)C1 (stereo unspecified) | 1.03
21 | COCCCNC(=O)c1ccccc1-n1cc(CN(C)C)cn1 | -22.4
22 | Cc1noc(CNC(=O)c2ccccc2-n2cc(CN)cn2)n1 | -19.6
23 | O=C(Nc1nncs1)C1CSCN1C(=O)C1CCCC1 (stereo unspecified) | 11.3

Row | SMILES | cytotoxicity at 10 µM [%]
24 | CSc1cccc(NC(=O)CCC(=O)Nc2nccs2)c1 | -5.05
25 | CCn1cc(S(=O)(=O)Nc2cccnc2-n2cccn2)nc1C | 3.21
26 | COCCN(C(=O)c1cc(C)no1)c1ccc(C#N)cc1 | 6.51
27 | CCN(C)Cc1cccc(CNC(=O)CSCc2ccccn2)c1 | 1.61
28 | Oc1ccc(Br)c(CNc2cccc(-c3nnc[nH]3)c2)c1 | -38.9
29 | O=C(NCc1cccc(F)c1)c1cccc(C(=O)N2CCCC2)n1 | 5.79
30 | Cc1noc(C)c1CN(C)CC1CC(C2CCCCC2)=NO1 (stereo unspecified) | 3.72
31 | CCNC(=O)C1CCCN(c2ccc3ccc(F)cc3n2)C1 (stereo unspecified) | -1.69
32 | CC(Cc1cccc(F)c1)C(=O)NS(=O)(=O)c1ccc(F)cc1 (stereo unspecified) | 5.58
33 | Cc1cc(C2CCCN(Cc3ncc(C)o3)C2)n[nH]1 (stereo unspecified) | 4.63
34 | Cc1cnn(CCNCc2cc(-c3ccccc3)no2)c1 | -3.03
35 | O=C(N1CCSCC1)C1(O)Cc2ccccc2C1 | 6.35
36 | O=S(=O)(CCN1CCCC1Cn1cccn1)c1ccccc1 (stereo unspecified) | -11.9
37 | CCNC(=O)Nc1c(C)cnn1Cc1cc(F)ccc1F | 5.28
38 | CC(CO)CSc1ncnc2[nH]ncc12 (stereo unspecified) | -12.3
39 | CCC(CC)(CCO)CNC(=O)c1ccon1 | 6.27
40 | CCc1nnc2n1CCN(Cc1noc(-c3cccc(C)c3)n1)C2 | 12
41 | O=C(O)c1cc2c(c(S(=O)(=O)N(CCCO)c3ccccc3)c1)CCC2 | 6.58
42 | CN(Cc1ccccc1NCc1cscn1)C(=O)c1cccs1 | 0.503
43 | CN(C(=O)COCc1ccccc1)C1CCN(CC2CCOC2)CC1 (stereo unspecified) | -3.7
44 | CN1CCCC(N2CCN(c3nc4ccccn4c3C#N)CC2)C1 (stereo unspecified) | 1.52
45 | CN1CCCC(N2CCN(c3cc(C(F)(F)F)ccn3)CC2)C1 (stereo unspecified) | 5.12
46 | Cc1cc(C(=O)CN2CCN(c3nccs3)CC2)c(C)n1C1CC1 | 10.6

Row | SMILES | cytotoxicity at 10 µM [%]
47 | c1cc(CN2CCN(Cc3ccon3)C3(CCCCC3)C2)no1 | -16.7
48 | N#CCCN(CCN1CCOCC1)Cc1ccc(F)c(Br)c1 | -5.01
49 | O=C(CN1CCSCC1c1ccccc1)N1CCOCC1 (stereo unspecified) | -5.88
50 | Cc1ccc(NC(=O)CNc2cccc3c2CCCC3)c(Br)c1 | 14.8
51 | Cc1nn(C)c(C)c1CNC1CCOc2ccccc21 (stereo unspecified) | 7.75
52 | Cc1nn(C)c(N(C)C)c1CNCC(O)c1ccccc1 (stereo unspecified) | -0.989
53 | CCCn1ccc2ccc(NC(=O)N(C)CCOC)cc21 | 1.31
54 | COCCn1c2c(ccc1=O)CCN(C(=O)C1CC=CC1)CC2 | 4.77
55 | O=C(Nc1cccnc1)[C@H]1CN(Cc2cccs2)C[C@H]2OCC[C@@H]12 | -109
56 | CN1CCN(Cc2cnc3n2CCN(C(=O)c2cnccn2)C3)CC1 | -65.1
57 | CN(C)[C@@H]1CCN(C(=O)c2ccccn2)[C@H]1Cc1cnn(C)c1 | -70
58 | Cc1occc1C(=O)N1CCc2ncnc(C3CCOC3)c2CC1 (stereo unspecified) | -85
59 | OCCC1CN(c2nc(-c3cccnc3)nc3c2CCNCC3)CCO1 (stereo unspecified) | -2.64
60 | CCCOC(=O)N1CCc2cccc(S(=O)(=O)N3CCOCC3)c2C1 | -6.85
61 | Cn1cccc1-c1cc(C(=O)N2CCCCC2c2ccc(F)cc2)[nH]n1 (stereo unspecified) | -2.8
62 | O=C(Cn1ccc2ncccc2c1=O)N1CCSCC1 | -3.06
63 | CC(C)n1cccc1C(=O)N1CC[C@@H](NC(=O)c2ccccn2)[C@H](O)C1 | 2.35
64 | CSCc1noc(-c2nc3c([nH]2)CCCNC3=O)n1 | -2.48
65 | COCCn1cncc1CN1CCCC(C(=O)Cc2ccccc2)C1 (stereo unspecified) | -6.55
66 | Cn1cc(CN(C(=O)C2COc3ccccc3C2)C2CC2)cn1 (stereo unspecified) | 1.81
67 | CCc1nc(CN(C)c2nccc(N3CCCC(O)C3)n2)no1 (stereo unspecified) | 0.324
68 | CNC(=O)[C@@H]1C[C@@H](NC(=O)c2ccc(OC)o2)CN1Cc1sccc1C | 2.29
69 | COCCC1(C(=O)O)CCCN(c2cc(C)c3ccccc3n2)C1 (stereo unspecified) | -38.7

Row | SMILES | cytotoxicity at 10 µM [%]
70 | CN(C)C(C(=O)NCCS(=O)(=O)N(C)C)c1cccc(F)c1 (stereo unspecified) | 2.73
71 | CC(C)c1nccc(C2(c3ccccc3Cl)CCNCC2)n1 | 1.93
72 | CN(C)CCCn1ccc(-c2cccc(-c3ccccn3)c2)n1 | -6.02
73 | COc1ccc(F)c(F)c1CN1CC(=O)N(c2ccccc2C)CC1C (stereo unspecified) | -0.121
74 | CCC(=O)c1ccc(OCC(=O)N(C)C(C)c2ccon2)cc1 (stereo unspecified) | 1.71
75 | C=Cc1ccc(C(=O)NC2CCCc3nc(N(C)C)ncc32)cc1 (stereo unspecified) | 8.18
76 | CCC(Nc1cccc(OC)c1)C(=O)N(CCOC)Cc1cnn(C)c1 (stereo unspecified) | -1.28
77 | Cn1c(CCC(=O)N2CCCC3(CC2)CNC(=O)O3)nc2cccnc21 (stereo unspecified) | -3.56
78 | Cc1nc(N2CCN3CCCCC3C2)nc2cc(S(C)(=O)=O)ccc12 (stereo unspecified) | -6.25
79 | CN(Cc1cc2n(n1)CCCNC2)Cc1ccno1 | 2.57
80 | COCCN(Cc1cnn(C)c1)C(=O)C1CCC(=O)N(C2CCCC2)C1 (stereo unspecified) | 6.11
81 | O=C1CC(c2ncc(-c3ccc4c(c3)OCCO4)[nH]2)CN1C1CCCC1 (stereo unspecified) | 10.8
82 | O=C(CCC(F)(F)F)N1CCCC(CO)(CC2CC2)C1 (stereo unspecified) | 2.75
83 | Cc1ccn2c(F)c(C(=O)N3CCC4(CCC(=O)N(C)C4)CC3)nc2c1 | 5.96
84 | CN(CCc1ccccc1)c1cnn(CC(=O)N2CCOCC2)c(=O)c1 | 1.77
85 | CN(C)c1ncc2c(n1)CCCC2NC(=O)c1ccsc1 (stereo unspecified) | 10
86 | CN1CCCNC(=O)C12CCN(C(=O)c1ccc3[nH]cnc3c1)CC2 | -1.16
87 | CCn1cc(CN2CCCn3nc(CNC(=O)N(C)C)cc3C2)cn1 | 6.99
88 | CCN(Cc1nc(COC)no1)C[C@]1(O)CCCN2CCCC[C@@H]21 | -0.124
89 | NCCn1cc(C(=O)NCc2ccccc2-n2cccn2)nn1 | -2.34
90 | Cc1nc(C)n(C2CCCN(C(=O)c3ccc4nccn4c3)C2)n1 (stereo unspecified) | -12
91 | O=C(c1ccc(Cn2ccccc2=O)o1)N1CCSCC1 | -14.8
92 | COc1ncccc1CNC(=O)c1ccc(C)[nH]c1=O | -2.22

Row | SMILES | cytotoxicity at 10 µM [%]
93 | Cn1cc(NC(=O)N2CCC(Cc3ccccc3)CC2)ccc1=O | 1.07
94 | O=C(NCCCn1cncn1)N1CCCCCC1 | -7.1
95 | CCCc1nc(C(C)(C)NC(=O)C2CC(=O)N(CC3CC3)C2)no1 (stereo unspecified) | -3.61
96 | CCOC(=O)c1sc2ccsc2c1CNC(=O)C(C)(C)C#N | -4.42
97 | Cc1csc(C2CCCN(C(=O)c3cnc4n[nH]c(C)c4c3)C2)n1 (stereo unspecified) | -9.39
98 | CCc1nc(-c2cncnc2C2CCCNC2)no1 (stereo unspecified) | 1.73
99 | O=S1(=O)CCC(NCCn2cncc2-c2ccc3c(c2)CCCO3)C1 (stereo unspecified) | 2.97
100 | Cc1cc(C2CCNCC2)nc(-c2ccsc2)n1 | -1.97
101 | COCC1CN(c2ccc(C)nn2)Cc2cnn(C)c21 (stereo unspecified) | 11.7
102 | c1cncc(OC[C@]23COC[C@H]2CN(C2CCC2)C3)c1 | 4.64
103 | CN1C(Cn2cccn2)C[C@@H]2CN(Cc3ccccn3)CC[C@@H]21 (stereo partly specified) | 0.763
104 | COc1ccc(CN(Cc2ccco2)Cc2[nH]cnc2C)c(OC)c1 | -1.57
105 | CC(C)CN1C(=O)C2(CCN(Cc3cccs3)C2)c2ccccc21 (stereo unspecified) | 10.1
106 | Cc1ccccc1CC(=O)N1C[C@@H]2COC[C@]2(CN(C)C)C1 | 3.79
107 | O=C(N1CCCC1)N1CCc2onc(COc3cccnc3)c2C1 | -75.6
108 | CCCS(=O)(=O)N1CCOCC2(CCN(c3ccccn3)C2)C1 (stereo unspecified) | 2.42
109 | Cc1c(C2CCCN(C(=O)c3ccncc3)C2)n2c(nc1=O)CCC2 (stereo unspecified) | -21.8
110 | O=C(c1ccccn1)N1C[C@H]2CC[C@@H](C1)N(C(=O)c1ccsc1)C2 | 3.88
111 | CC(C)CNC(=O)[C@H]1C[C@H]2CN(C(=O)NCCc3ccccc3)C[C@@H]1O2 | 1.22
